Laboratory results published in ChEMBL document CHEMBL3351225, “Design, synthesis, and structure-activity and structure-pharmacokinetic relationship studies of novel [6,6,5] tricyclic fused oxazolidinones leading to the discovery of a potent, selective, and orally bioavailable FXa inhibitor” (J Med Chem, 2014).
Each block holds one compound with its values, some of them ahead of it.

Key:
[1] = Plasma clearance in Sprague-Dawley rat at 3 mg/kg, iv; type: ADME, organism-based; set-up: dose 3 mg/kg, route intravenous
Procedure, shortened: (§1)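 Male Sprague-Dawley rats, 200−220 g, four per group. Vehicle was 5% DMSO + 5% Tween-80 in 90% saline. The reference drug was given in 10% DMSO + 10% Tween-80 + 80% PEG400 (40% solution in saline). Serial retrobulbar vein samples were quantified by LC-MS. Parameters came from noncompartmental analysis of mean plasma concentrations.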

Coagulation factor X = Coagulation factor X (Homo sapiens, UniProt P00742); test: Inhibition of human factor 10a using N-Z-D-Arg-Gly-Arg-pNA, S-2765 chromogenic substrate
Coagulation factor X, sequence (P00742 41-179 limits assumed): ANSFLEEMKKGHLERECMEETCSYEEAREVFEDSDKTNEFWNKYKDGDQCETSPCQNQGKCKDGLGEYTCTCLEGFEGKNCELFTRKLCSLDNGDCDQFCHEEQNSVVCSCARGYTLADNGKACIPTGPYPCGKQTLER
Coagulation factor X, sequence (P00742 235-488 limits assumed): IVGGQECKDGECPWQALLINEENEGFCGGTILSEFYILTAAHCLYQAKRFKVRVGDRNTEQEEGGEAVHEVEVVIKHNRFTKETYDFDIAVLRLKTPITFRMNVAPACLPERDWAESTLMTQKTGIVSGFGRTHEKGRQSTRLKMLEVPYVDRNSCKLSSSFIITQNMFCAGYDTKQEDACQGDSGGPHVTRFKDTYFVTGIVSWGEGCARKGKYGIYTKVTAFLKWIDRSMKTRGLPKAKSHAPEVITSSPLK

Plasma [2] = test: Anticoagulant activity in citrated rabbit plasma assessed as activated partial thromboplastin time preincubated for 10 mins at 37 degC by coagulometry; type: functional, Oryctolagus cuniculus
Procedure, shortened: (§2)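 Test compound or DMSO added to citrated rabbit plasma (3.8% sodium citrate, 10:90 v/v) and preincubated 10 min at 37 °C. PT and aPTT clotting times measured on a coagulometer with commercial kits. Activity expressed as the concentration needed to double plasma clotting time (CT2, μM).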

[3] = AUC (0 to infinity) in Sprague-Dawley rat at 3 mg/kg, iv; type: ADME, organism-based; set-up: time infinity, dose 3 mg/kg, route intravenous; conditions: plasma; procedure, shortened: as §1
[4] = Cmax in Sprague-Dawley rat at 10 mg/kg, po; type: ADME, organism-based; set-up: dose 10 mg/kg, route oral; conditions: in vivo; procedure, shortened: as §1
[5] = Elimination half life in Sprague-Dawley rat at 3 mg/kg, iv; type: ADME, organism-based; set-up: dose 3 mg/kg, route intravenous; conditions: in vivo, read-out: beta t1/2 (converted); procedure, shortened: as §1
[6] = Elimination half life in Sprague-Dawley rat at 10 mg/kg, po; type: ADME, organism-based; set-up: dose 10 mg/kg, route oral; conditions: in vivo, read-out: beta t1/2 (converted); procedure, shortened: as §1
[7] = Oral bioavailability in Sprague-Dawley rat at 10 mg/kg; type: ADME, organism-based; conditions: in vivo; procedure, shortened: as §1
[8] = Tmax in Sprague-Dawley rat at 10 mg/kg, po; type: ADME, organism-based; set-up: dose 10 mg/kg, route oral; conditions: in vivo; procedure, shortened: as §1
[9] = AUC (0 to infinity) in Sprague-Dawley rat at 10 mg/kg, po; type: ADME, organism-based; set-up: time infinity, dose 10 mg/kg, route oral; conditions: plasma; procedure, shortened: as §1
Plasma [10] = test: Anticoagulant activity in citrated rabbit plasma assessed as drug concentration required to double plasma clotting time preincubated for 10 mins at 37 degC by coagulometry; type: functional, Oryctolagus cuniculus; procedure, shortened: as §2
[11] = Volume of distribution at steady state in Sprague-Dawley rat at 3 mg/kg, iv; type: ADME, organism-based; set-up: dose 3 mg/kg, route intravenous; conditions: in vivo, read-out: Vdss; procedure, shortened: as §1

Structure (SMILES): NS(=O)(=O)c1ccccc1-c1ccc2c(c1)OC[C@H]1[C@H](CNC(=O)c3ccc(Cl)s3)OC(=O)N21
clearance [1]: 0.253 L/h/kg
IC50 (Coagulation factor X): 0.0606 µM
2aPTT (Plasma [2]): 4.86 µM
AUC(0-inf) [3]: 12.2 µg·h/mL
Cmax [4]: 3.63 µg/mL
half-life [5]: 1.38 h
half-life [6]: 1.65 h
bioavailability [7]: 29%
Tmax [8]: 1 h
AUC(0-inf) [9]: 12.3 µg·h/mL
Activity (Plasma [10]): 4.58 µM
Vd [11]: 0.35 L/kg

Structure (SMILES): O=C(NC[C@@H]1OC(=O)N2c3ccc(N4CCCCC4=O)cc3SC[C@@H]12)c1ccc(Cl)s1
IC50 (Coagulation factor X): 0.00489 µM
2aPTT (Plasma [2]): 0.62 µM
Activity (Plasma [10]): 0.64 µM

Structure (SMILES): O=C(NC[C@@H]1OC(=O)N2c3ccc(N4CCOCC4=O)cc3S(=O)(=O)C[C@@H]12)c1ccc(Cl)s1
clearance [1]: 0.493 L/h/kg
IC50 (Coagulation factor X): 0.0174 µM
2aPTT (Plasma [2]): 0.76 µM
AUC(0-inf) [3]: 6.12 µg·h/mL
Cmax [4]: 0.917 µg/mL
half-life [5]: 0.54 h
half-life [6]: 2.14 h
bioavailability [7]: 7.3%
Tmax [8]: 0.38 h
AUC(0-inf) [9]: 1.54 µg·h/mL
Activity (Plasma [10]): 0.47 µM
Vd [11]: 0.154 L/kg

Structure (SMILES): CS(=O)(=O)c1ccccc1-c1ccc2c(c1)SC[C@H]1[C@H](CNC(=O)c3ccc(Cl)cc3)OC(=O)N21
IC50 (Coagulation factor X): 1.61 µM

Structure (SMILES): O=C(NC[C@@H]1OC(=O)N2c3ccc(N4CCOCC4=O)cc3OC[C@@H]12)C(Cl)Cl
IC50 (Coagulation factor X): 52.7 µM

Structure (SMILES): O=C(NC[C@@H]1OC(=O)N2c3ccc(N4CCN(S(=O)(=O)c5ccccc5)CC4=O)cc3OC[C@@H]12)c1ccc(Cl)s1
IC50 (Coagulation factor X): 5.53 µM

Structure (SMILES): O=C(NC[C@@H]1OC(=O)N2c3ccc(N4CCOCC4=O)cc3OC[C@@H]12)c1ccc(Cl)cc1
IC50 (Coagulation factor X): 0.16 µM
2aPTT (Plasma [2]): 0.93 µM
Activity (Plasma [10]): 1.06 µM

Structure (SMILES): O=C(NC[C@@H]1OC(=O)N2c3ccc(N4CCOCC4=O)cc3OC[C@@H]12)c1cc2cccc(Cl)c2s1
IC50 (Coagulation factor X): > 100 µM

Now from value to compound:

IC50 (Coagulation factor X): 0.59 µM
Structure (SMILES): CO[C@@H]1CCN(c2ccc3c(c2)OC[C@H]2[C@H](CNC(=O)c4ccc(Cl)s4)OC(=O)N32)C(=O)C1

IC50 (Coagulation factor X): 0.0452 µM
Structure (SMILES): O=C(NC[C@@H]1OC(=O)N2c3ccc(N4CCOCC4=O)cc3SC[C@@H]12)c1ccc(Cl)cc1

IC50 (Coagulation factor X): 0.0505 µM
Structure (SMILES): O=C(NC[C@@H]1OC(=O)N2c3ccc(N4CCCCC4=O)cc3S(=O)(=O)C[C@@H]12)c1ccc(Cl)s1

IC50 (Coagulation factor X): 0.064 µM
Structure (SMILES): O=C(NC[C@@H]1OC(=O)N2c3ccc(N4CCOCC4=O)cc3[S+]([O-])C[C@@H]12)c1ccc(Cl)s1 (stereo partly specified)

IC50 (Coagulation factor X): 0.71 µM
Structure (SMILES): O=C(NC[C@@H]1OC(=O)N2c3ccc(N4CCOCC4=O)cc3OC[C@@H]12)c1ccc(Cl)cn1

IC50 (Coagulation factor X): 0.19 µM
Structure (SMILES): O=C(NC[C@@H]1OC(=O)N2c3ccc(N4CCNCC4=O)cc3OC[C@@H]12)c1ccc(Cl)s1

IC50 (Coagulation factor X): 0.0209 µM
Structure (SMILES): CS(=O)(=O)c1ccccc1-c1ccc2c(c1)SC[C@H]1[C@H](CNC(=O)c3ccc(Cl)s3)OC(=O)N21
